# High-throughput results deposited in PubChem BioAssay by Broad Institute.
# PvdQ inh – P. aeruginosa PvdQ acylase inhibition. purified PvdQ acylase, fluorescence plate reader. inhibition, % at 10 µM. hit rate 0.063% among 340,000. AID 488965; in the data active = inhibition above about 30%, passing the limit was not always enough; inconclusive = no clear call, values can overlap the other calls;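 also: 0% = vehicle neutral wells and 100% = reference inhibitor wells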
# CAL PDZ FP-1 – inhibitors of human CAL PDZ peptide binding; Q9HD26; purified CAL PDZ, TMR-peptide fluorescence polarization, 1 h; inhibition, % at 20 µM; hit rate 0.02% among 330,000;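 active = highest replicate inhibition of at least 40%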;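 also: plate controls were DMSO neutral control wells for no effect and unlabeled competitor peptide control wells for full effect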
#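 Test system: tagged CAL PDZ domain / Buffer or medium: sodium phosphate/NaCl buffer pH 7.4 with TCEP, IgG, Thesit / Reagent: TMR-labelled reporter peptide T*-PRC34 bound in PDZ groove / Compound dosing: single point, 20 µM / Schedule: 1 h incubation at room temperature before polarization reading / Technique: fluorescence polarization (mP) / Benchmarks: unlabelled peptide, DMSO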
# N-glyco inh – blocks N-linked glycosylation in D54 reporter cells | D54 ERlucT glycosylation luciferase reporter, 24 h; percent of 100 nM tunicamycin response | reporter increase, % at 12.5 µM | hit rate 0.23% among 360,000;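 active = mean luciferase reporter signal, scaled so untreated is 0 and the glycosylation-blocking control 100, at or above a set limit in every replicate; inconclusive = mean reaches the limit but not every replicate does; inactive = mean below the limit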;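 also: luciferase carries N-glycosylation sites so blocking glycosylation raises the light; 0% = median of neutral control wells and 100% = median of 100 nM tunicamycin wells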
# CAL PDZ FP-2 – inhibitors of human CAL PDZ peptide binding; hit rate 0.92% among 300,000; inhibition, % at 24.9 µM; Q9HD26; purified CAL PDZ, TMR-peptide fluorescence polarization, 1 h;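 active = mean inhibition of at least 30% with at least half of replicates also reaching 30%; inconclusive = no clear call, values can overlap the other calls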;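 also: 0% = DMSO neutral control and 100% = excess unlabeled competitor peptide PRC23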
# Vif inh – inhibitors of HIV Vif | AID 602346 | inhibition, % at 7.49 µM | HEK293T cells, Vif self-association by quenched fluorescence, imaging, 24 h | hit rate 0.35% among 340,000; in the data active = inhibition above about 50%, passing the limit was not always enough; inconclusive = no clear call, values can overlap the other calls; inactive = below about 31%
# CDK5 inh – blocks human CDK5/p35 kinase activity. Q00535+Q15078. Recombinant CDK5/p35, ADP-Glo luminescence, 60 min. inhibition, % at 10 µM. hit rate 0.01% among 330,000. AID 488839;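 active = highest replicate inhibition of at least 50% and at least 75% of replicates reaching 50%; inconclusive = only one of the two criteria met; inactive = both criteria failed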;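 also: plate controls were DMSO neutral control for no effect and GW8510 at 10 µM for full effect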
# Target sequence (Q00535 whole entry, looked up): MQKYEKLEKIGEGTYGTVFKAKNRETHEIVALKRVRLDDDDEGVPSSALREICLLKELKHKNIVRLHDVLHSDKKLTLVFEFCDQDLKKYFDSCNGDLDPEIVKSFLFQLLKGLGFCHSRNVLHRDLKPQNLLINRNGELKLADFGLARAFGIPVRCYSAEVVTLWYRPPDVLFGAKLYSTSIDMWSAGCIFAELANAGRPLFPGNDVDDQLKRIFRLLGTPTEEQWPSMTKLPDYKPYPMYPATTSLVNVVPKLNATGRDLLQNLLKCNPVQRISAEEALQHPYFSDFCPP
# Target sequence (Q15078 whole entry, looked up): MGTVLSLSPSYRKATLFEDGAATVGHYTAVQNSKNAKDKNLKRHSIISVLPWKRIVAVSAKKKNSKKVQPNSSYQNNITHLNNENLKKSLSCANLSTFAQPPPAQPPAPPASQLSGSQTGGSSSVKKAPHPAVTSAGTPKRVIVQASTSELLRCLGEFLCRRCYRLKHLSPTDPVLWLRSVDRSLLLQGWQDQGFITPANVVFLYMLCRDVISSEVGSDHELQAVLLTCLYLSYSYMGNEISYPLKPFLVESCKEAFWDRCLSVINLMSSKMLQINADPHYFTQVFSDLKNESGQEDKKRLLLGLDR
# * = called active by the depositor; i = inactive; ? = inconclusive; . = no result shown; ! = repeats disagree. Hits are enriched below; roughly 1.4% of the tested compounds scored in any of these assays.
SMILES,PvdQ inh,CAL PDZ FP-1,N-glyco inh,CAL PDZ FP-2,Vif inh,CDK5 inh
O=S(=O)(Nc1ccccc1N1CCOCC1)c1ccc(Cl)cc1,-7,-2,-4,-1,0,-1
COc1cc(OC)cc(-c2sc3ccc(OC)cc3c2-c2ccc(OCCN3CCOCC3)cc2)c1,-1,0,-3,-5,61*,2
CCSc1nnc(NC(=O)CCNC(=O)c2ccccc2Cl)s1,-9,0,3,115*,-9,0
Cc1ccc2nc(-c3ccccc3)cc(C(=O)N3CCN(S(=O)(=O)c4c(C)noc4C)CC3)c2c1,-6,1,-2,.,17,0
COc1ccc(-c2nnc(SCC(=O)N3CCCc4ccccc43)o2)cc1OC,-7,0,-3,-3,61*,2
O=C(CSc1nnc(-c2ccc(Br)cc2)n1C1CCCCC1)N1CCCC1,-12,-1,-1,56*,6,-1
O=C(Nc1ccc(F)cc1)c1ccc(S(=O)(=O)N2CCOCC2)o1,.,.,1,.,53*,.
COc1cccc(C(=O)NCC(C)(C)SCc2ccc(F)cc2)c1,-12,0,1,-1,-3,0
COc1cccc(-c2cc(C(F)(F)F)nc(-n3cc(C)cn3)n2)c1,0,-2,-2,0,89*,0
COc1cc(OC)cc(C(=O)Oc2ccc(/C=N/Nc3nc4ccccc4s3)cc2OC)c1,0,-1,-6,.,-5,-2
Cc1nnc(SCC(=O)NC(C)(C)C)n1NCc1ccc(N(C)C)cc1,-8,-4,-1,74*,-1,0
COc1ccc(NC(=O)c2sc3nc(-c4cccnc4)ccc3c2N)cc1OC,4,0,0,1,i,0
COc1cc(SC)ccc1C(=O)N1CCN(Cc2ccc3c(c2)OCO3)CC1,-11,-1,-7,46*,-19,-1
CC(C)(C)OC(=O)N1CCC(NC(=O)c2ncn(Cc3ccccc3)c2C(=O)NC2CCN(C(=O)OC(C)(C)C)CC2)CC1,5,-1,2,-2,5,-1
O=C(NC(=S)N1CCOCC1)c1cn(-c2ccccc2)nc1-c1ccc(F)cc1,-14,0,3,-1,1,-2
COc1cc(CC(=O)NCC(C)(C)N2CCOCC2)cc(OC)c1OC,-18,0,3,55*,8,0
COc1ccc(OC)c(NC(=O)C(C)OC(=O)c2cc3ccccc3[nH]2)c1 (stereo unspecified),-3,-1,-4,-2,-19,1
O=C(COC(=O)Cc1ccc(Br)cc1)Nc1ccc(Cl)cn1,-17,-1,-2,3,-6,7
CCCOc1ccc(/C=C/C(=O)N2CCN(C(=O)c3ccco3)CC2)cc1OC,.,.,-4,.,4,.
O=C(CCl)Nc1cn(-c2ccccc2)nc1-c1ccc(F)cc1,6,-1,52*,3,-4,1
COc1ccc(OCC(=O)Nc2cc3c(cc2C(=O)O)OCCCO3)cc1,-13,-3,3,-5,52*,-2
Cc1ccc(-c2nn(CC(=O)NCc3cc(-c4nn(C)c(=O)c5ccccc45)ccc3C)c(=O)c3ccccc23)cc1,-10,.,-1,40*,5,-1
Cc1ccccc1NC(=O)c1cnn(-c2ccccc2)c1C,-1,1,-8,.,2,1
CC(CCC(=O)O)C1CCC2C3CC(O)C4CC(O)CC[C@]4(C)C3CCC12C (stereo partly specified),-4,1,-1,1,1,0
CC1=CC(C)(C)Nc2ccc(OC(=O)CN3C(=O)c4ccccc4C3=O)cc21,-1,0,3,-5,9,-1
SMILES,PvdQ inh,CAL PDZ FP-1,N-glyco inh,CAL PDZ FP-2,Vif inh,CDK5 inh
COc1cc(C2C(C#N)=C(N)Oc3cc(N)ccc32)cc(OC)c1OC (stereo unspecified),-7,0,32*,-6,26,0
C[C@H](O)[C@@H]1C(=O)N2CCc3ccc(N4CCN(C)CC4)cc3[C@@H]2C[C@@H]1N(C)C(=O)c1ccc(C#N)cc1,-20,0,3,-8,.,-2
O=c1[nH]c(=O)n([C@H]2C[C@H](O)[C@@H](CO)O2)cc1I,-10,-1,55*,-1,-8,-2
CC(=O)c1sc2nc(-c3cccs3)ccc2c1N,-11,2,3,-1,28,-1
COc1ccc2nc(Cl)cc(Cl)c2c1,-17,0,1,.,-4,-2
CCCN(CC(=O)Nc1ccccc1C)C(=O)COc1c(C)cccc1C,-18,0,-3,45*,2,1
COc1n[nH]c(C(=O)Nc2nc3ccccc3s2)c1[N+](=O)[O-],-4,-1,0,66*,0,-2
COc1ccc2c(c1)OC[C@H]1[C@H]2N2C(=O)c3ccccc3NC(=O)[C@@]2(C)[C@H]1c1ccccc1,-17,-1,5,-7,0,3
CCN1CCN(c2ccc(S(=O)(=O)N3CCCCC3)cc2NC(=O)c2cc3ccccc3o2)CC1,-5,-4,-3,7,.,1
COc1ccc([C@H]2CC(=O)C=C(c3cccc(NC(C)=O)c3)C2)cc1,2,0,1,-3,3,-2
Cc1ccc([N+](=O)[O-])cc1NC1CC(O)C(CO)O1 (stereo unspecified),-2,1,1,31*,-9,0
O=C(NC(c1ccccc1)c1ccccc1)c1ccccc1,5,-2,-1,-5,7,-2
Fc1ccc2[nH]c3c(NCc4ccccc4)ncnc3c2c1,5,-3,3,1,-8,8
CCn1cc(C2=NC(CC(C)C)CO2)c2ccccc21 (stereo unspecified),-15,-2,-3,65*,-3,-1
CCCCN(Cc1ccco1)C(=O)C1CCCN(c2ncnc3c2nc2n3CCCCC2)C1 (stereo unspecified),-6,-2,-1,-5,-9,0
COc1c(C=O)c2c(c(OC)c1OC)-c1ccc(OC)c(=O)cc1C(NC(C)=O)CC2 (stereo unspecified),2,0,10,-2,90*,0
COC(=O)c1ccc(C)c(NS(=O)(=O)c2ccc3c(c2)OCCO3)c1,-1,-2,31*,-1,.,0
Cc1ccccc1CCNC(=O)c1ccc(Cl)c(S(=O)(=O)N2CC(C)OC(C)C2)c1 (stereo unspecified),2,0,-3,.,-3,0
O=C(c1ccc2c(c1)OCO2)C1CCCN(Cc2cc(F)ccc2-n2cccn2)C1 (stereo unspecified),-13,-1,2,57*,2,-1
Cc1cc(OC(=O)c2ccc(Cl)cc2Cl)c([N+](=O)[O-])c(=O)[nH]1,-9,0,1,.,9,0
O=C(CN(Cc1ccccc1)C(=O)CNS(=O)(=O)c1ccc(F)cc1)NCc1ccco1,-2,0,0,.,9,0
COc1ccc(-c2ccc(C(=O)Nc3cccc(C(C)=O)c3)c3occc23)c(C)c1,.,.,-2,.,-17,.
Cc1cc(C)cc(NC(=O)COC(=O)COc2ccc(N(C)S(=O)(=O)c3cccs3)cc2)c1,-16,0,2,.,50*,1
C=CCNc1nc(NCCOc2ccccc2Cl)c2sc(-c3ccccc3)cc2n1,.,.,-10,.,-6,.
CCn1c(SCC(=O)Nc2cc(C)on2)nnc1-c1cccc(C)c1,-17,0,-1,48*,2,2
COc1cc2c(cc1[N+](=O)[O-])-c1ccc([N+](=O)[O-])cc1C2,.,.,22,.,2,.
NC(=O)NC(CC(=O)NNC(=O)c1cccs1)c1ccc(Cl)cc1 (stereo unspecified),-17,1,1,31*,31,-3
